Measured values: paper PMC3828522 (Genes & Development, 2013)

Key:
[1] = tested on: double-stranded Pho DNA-binding site; experiment: EMSA, DNA binding; parameters: species or system Drosophila; details: ^32P end-labeled probe, protein without partner
[2] = tested on: Flag-tagged Pho (full-length); experiment: Anti-Flag affinity purification of full-length Pho-Flag:Sfmbt complexes; type: binding, Drosophila; details: coimmunoprecipitation, full-length proteins, baculovirus system
Method in brief: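 Full-length Pho-Flag with wild-type or mutant Sfmbt expressed and purified in a baculovirus system. Cells lysed by three sonication cycles (30 bursts, 30 sec on ice each). Complexes isolated by anti-Flag affinity purification; bound proteins detected by Western blot with the indicated antibodies.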

[3] = tested on: endogenous Pho; experiment: Pull-down of Sfmbt-CTAP proteins from embryo nuclear extracts; type: binding, Drosophila; details: nuclear extracts of 0- to 12-h-old embryos, IgG sepharose, Western blot
[4] = tested on: Ubx misexpression in Sfmbt^1 homozygous cell clones; experiment: Genetic rescue assay, repression of Ubx in Sfmbt^1 homozygous clones; type: in vivo, Drosophila; details: imaginal disc
[5] = tested on: PREs of PcG target genes; experiment: ChIP of Sfmbt-CTAP proteins at PREs; type: in vivo, Drosophila
Method in brief: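 Sfmbt-CTAP transgenes (wild-type, G635K/A638E double mutant, ΔMBT1 truncation) expressed ubiquitously via daughterless-Gal4 in wild-type third instar larvae. Chromatin from imaginal discs and brains; TAP-tagged proteins immunoprecipitated with peroxidase anti-peroxidase via the protein A moiety. Triplicate ChIPs from three independent chromatin preparations per genotype. qPCR read-out given as mean percentage of input precipitated per region, ±SD.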

[6] = tested on: Sfmbt 4MBT, Ser633 and Ser673 mutated into proline; experiment: GST pull-down and SPR, Sfmbt Ser633/Ser673 to proline mutant; type: binding, Drosophila; details: relative to wild type
Method in brief: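 Mutant and wild-type 6xHis-tagged Sfmbt 4MBT expressed in E. coli. GST pull-down: GST-Pho spacer (E. coli, GST column plus gel filtration) on beads with 4MBT, 2 h at 4°C in 50 mM Tris-HCl, 150 mM NaCl, 1 mM DTT; three washes, boiled in Laemmli buffer.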

[7] = tested on: Scm; experiment: Pho:Scm complex formation in vitro; type: binding, Drosophila; details: Supplemental Fig. S5C

Row | mobility shift / association with DNA [1] | Molecule | coimmunoprecipitation of endogenous Pho [3] | repression of Ubx in Sfmbt^1 mutant clones [4] | also measured
1 | fails to stably associate with DNA | Sfmbt 4MBT domain: four malignant brain tumor (4MBT) domain of Drosophila Sfmbt (protein, UniProt Q9VK33 532-980, looked up, fragment, 4MBT domain) PTHSYDWLPRLSKENFNAAPVTCFPHAPGCEVWDNLGVGMKVEVENTDCDSIEVIQPGQTPTSFWVATILEIKGYKALMSYEGFDTDSHDFWVNLCNAEVHSVGWCATRGKPLIPPRTIEHKYKDWKDFLVGRLSGARTLPSNFYNKINDSLQSRFRLGLNLECVDKDRISQVRLATVTKIVGKRLFLRYFDSDDGFWCHEDSPIIHPVGWATTVGHNLAAPQDYLERMLAGREAMIEVHEDDATIELFKMNFTFDEYYSDGKTNSFVEGMKLEAVDPLNLSSICPATVMAVLKFGYMMIRIDSYQPDASGSDWFCYHEKSPCIFPAGFCSVNNISVTPPNGYDSRTFTWEGYLRDTGAVAAGQHLFHRIIPDHGFEVGMSLECADLMDPRLVCVATVARVVGRLLKVHFDGWTDEYDQWLDCESADIYPVGWCVLVNHKLEGPPRVAH | – | – | –
2 | – | Sfmbt^G635K/A638E: full-length Sfmbt with G635K/A638E mutations (protein) MNPSELRMMWMSSQYNSERITLEDAATLLGHPTVGLSVMEDLSAHQPTLDMNPMMSLMGGDFTGQAAATAAALGVQPGTLIATNSNNLYGFAHMGGLQQQLLQQSAAAAVFQNYAEAMDNDVENGMVGMAMEAVVDDDDQVYGQRDNNFDDNGSELEPKQEIINIDDFVMMNEDNNSYDGTDFMTSSDKDISQSSSSCMAQMPGSLGVPGVEHDLLVPLPDGLLHHKLLGTTLVPAMGTLNGNAFGNIMVSTENTSSKQMQRTYSTAKGANSTATTATCSASTSSALRSQRKTRKIEPVNRPGLVLKTPIAYRGNIDPSVIPIQKDGMAVCKRCGAIGVKHTFYTKSRRFCSMACARGELYSLVLNTKMEGDQATTSSPDPGAGSESADLPGDQQQSQSDIELDLHAAHIKNANYRFRITDQSKITQLNSFGEPMSMGGDAAANNVQMAADETIAALNGGAVGDATAPGSTEEGASTPNSYLSAAPTPKALRLFKDIYPQDDLPQIPKYERLPVPCPQMEKIISIRRRMYDPTHSYDWLPRLSKENFNAAPVTCFPHAPGCEVWDNLGVGMKVEVENTDCDSIEVIQPGQTPTSFWVATILEIKGYKALMSYEGFDTDSHDFWVNLCNAEVHSVKWCETRGKPLIPPRTIEHKYKDWKDFLVGRLSGARTLPSNFYNKINDSLQSRFRLGLNLECVDKDRISQVRLATVTKIVGKRLFLRYFDSDDGFWCHEDSPIIHPVGWATTVGHNLAAPQDYLERMLAGREAMIEVHEDDATIELFKMNFTFDEYYSDGKTNSFVEGMKLEAVDPLNLSSICPATVMAVLKFGYMMIRIDSYQPDASGSDWFCYHEKSPCIFPAGFCSVNNISVTPPNGYDSRTFTWEGYLRDTGAVAAGQHLFHRIIPDHGFEVGMSLECADLMDPRLVCVATVARVVGRLLKVHFDGWTDEYDQWLDCESADIYPVGWCVLVNHKLEGPPRVAHQQAPKPAPKPKIQRKRKPKKGAAGGKTPTDNNTQSVKSRTIALKTTPHLPKLSIKLELKPEHHNAAFYENNQPEEEGDEEDPDADGDGDGSTSHISEQSTTQSSSDLIAGSGSGSGSASLVTLATGSNKTNSSATNNKYIPRLADIDSSEPHLELVPDTWNVYDVSQFLRVNDCTAHCDTFSRNKIDGKRLLQLTKDDIMPLLGMKVGPALKISDLIAQLKCKVNPGRARSHKTNKSPFL | – | – | interaction with Flag-tagged Pho [2]: completely failed to interact
3 | – | Sfmbt-CTAP: wild-type Sfmbt with C-terminal tandem affinity purification tag, expressed from transgene (protein, left off: TAP tag, C-terminal, kept) MNPSELRMMWMSSQYNSERITLEDAATLLGHPTVGLSVMEDLSAHQPTLDMNPMMSLMGGDFTGQAAATAAALGVQPGTLIATNSNNLYGFAHMGGLQQQLLQQSAAAAVFQNYAEAMDNDVENGMVGMAMEAVVDDDDQVYGQRDNNFDDNGSELEPKQEIINIDDFVMMNEDNNSYDGTDFMTSSDKDISQSSSSCMAQMPGSLGVPGVEHDLLVPLPDGLLHHKLLGTTLVPAMGTLNGNAFGNIMVSTENTSSKQMQRTYSTAKGANSTATTATCSASTSSALRSQRKTRKIEPVNRPGLVLKTPIAYRGNIDPSVIPIQKDGMAVCKRCGAIGVKHTFYTKSRRFCSMACARGELYSLVLNTKMEGDQATTSSPDPGAGSESADLPGDQQQSQSDIELDLHAAHIKNANYRFRITDQSKITQLNSFGEPMSMGGDAAANNVQMAADETIAALNGGAVGDATAPGSTEEGASTPNSYLSAAPTPKALRLFKDIYPQDDLPQIPKYERLPVPCPQMEKIISIRRRMYDPTHSYDWLPRLSKENFNAAPVTCFPHAPGCEVWDNLGVGMKVEVENTDCDSIEVIQPGQTPTSFWVATILEIKGYKALMSYEGFDTDSHDFWVNLCNAEVHSVGWCATRGKPLIPPRTIEHKYKDWKDFLVGRLSGARTLPSNFYNKINDSLQSRFRLGLNLECVDKDRISQVRLATVTKIVGKRLFLRYFDSDDGFWCHEDSPIIHPVGWATTVGHNLAAPQDYLERMLAGREAMIEVHEDDATIELFKMNFTFDEYYSDGKTNSFVEGMKLEAVDPLNLSSICPATVMAVLKFGYMMIRIDSYQPDASGSDWFCYHEKSPCIFPAGFCSVNNISVTPPNGYDSRTFTWEGYLRDTGAVAAGQHLFHRIIPDHGFEVGMSLECADLMDPRLVCVATVARVVGRLLKVHFDGWTDEYDQWLDCESADIYPVGWCVLVNHKLEGPPRVAHQQAPKPAPKPKIQRKRKPKKGAAGGKTPTDNNTQSVKSRTIALKTTPHLPKLSIKLELKPEHHNAAFYENNQPEEEGDEEDPDADGDGDGSTSHISEQSTTQSSSDLIAGSGSGSGSASLVTLATGSNKTNSSATNNKYIPRLADIDSSEPHLELVPDTWNVYDVSQFLRVNDCTAHCDTFSRNKIDGKRLLQLTKDDIMPLLGMKVGPALKISDLIAQLKCKVNPGRARSHKTNKSPFL | robustly coimmunoprecipitated | rescues repression of Ubx | –
4 | – | Sfmbt^G635K/A638E-CTAP: Sfmbt double point mutant with C-terminal TAP tag, expressed from transgene (protein, left off: TAP tag, C-terminal, kept) MNPSELRMMWMSSQYNSERITLEDAATLLGHPTVGLSVMEDLSAHQPTLDMNPMMSLMGGDFTGQAAATAAALGVQPGTLIATNSNNLYGFAHMGGLQQQLLQQSAAAAVFQNYAEAMDNDVENGMVGMAMEAVVDDDDQVYGQRDNNFDDNGSELEPKQEIINIDDFVMMNEDNNSYDGTDFMTSSDKDISQSSSSCMAQMPGSLGVPGVEHDLLVPLPDGLLHHKLLGTTLVPAMGTLNGNAFGNIMVSTENTSSKQMQRTYSTAKGANSTATTATCSASTSSALRSQRKTRKIEPVNRPGLVLKTPIAYRGNIDPSVIPIQKDGMAVCKRCGAIGVKHTFYTKSRRFCSMACARGELYSLVLNTKMEGDQATTSSPDPGAGSESADLPGDQQQSQSDIELDLHAAHIKNANYRFRITDQSKITQLNSFGEPMSMGGDAAANNVQMAADETIAALNGGAVGDATAPGSTEEGASTPNSYLSAAPTPKALRLFKDIYPQDDLPQIPKYERLPVPCPQMEKIISIRRRMYDPTHSYDWLPRLSKENFNAAPVTCFPHAPGCEVWDNLGVGMKVEVENTDCDSIEVIQPGQTPTSFWVATILEIKGYKALMSYEGFDTDSHDFWVNLCNAEVHSVKWCETRGKPLIPPRTIEHKYKDWKDFLVGRLSGARTLPSNFYNKINDSLQSRFRLGLNLECVDKDRISQVRLATVTKIVGKRLFLRYFDSDDGFWCHEDSPIIHPVGWATTVGHNLAAPQDYLERMLAGREAMIEVHEDDATIELFKMNFTFDEYYSDGKTNSFVEGMKLEAVDPLNLSSICPATVMAVLKFGYMMIRIDSYQPDASGSDWFCYHEKSPCIFPAGFCSVNNISVTPPNGYDSRTFTWEGYLRDTGAVAAGQHLFHRIIPDHGFEVGMSLECADLMDPRLVCVATVARVVGRLLKVHFDGWTDEYDQWLDCESADIYPVGWCVLVNHKLEGPPRVAHQQAPKPAPKPKIQRKRKPKKGAAGGKTPTDNNTQSVKSRTIALKTTPHLPKLSIKLELKPEHHNAAFYENNQPEEEGDEEDPDADGDGDGSTSHISEQSTTQSSSDLIAGSGSGSGSASLVTLATGSNKTNSSATNNKYIPRLADIDSSEPHLELVPDTWNVYDVSQFLRVNDCTAHCDTFSRNKIDGKRLLQLTKDDIMPLLGMKVGPALKISDLIAQLKCKVNPGRARSHKTNKSPFL | only poorly coimmunoprecipitated | severely compromised repressor activity | reduction of ChIP signals at Ubx PREs [5]: reduced only twofold to threefold
5 | induces a mobility shift | Pho: full-length Drosophila Pleiohomeotic, PRE-binding PcG protein (protein, UniProt Q8ST83 1-520, looked up, full-length) MAYERFGIILQSEQYDEDIGNTKVNQKMNEGNHYDLHRKNAFDRIIHSESKKGDNVINYNIHENDKIKAADNIFSSKLKMNPNMSYEMNINCFKNIGYGENQETSKVLTNSLSNNDINTEESGVVDKNSPFLTLGTTILNSNGKSRRWEQKLVHIKTMEGEFSVTMWASGISDDEYSGSDQIVGASDLLKGKEEFGIDGFTSQQNKEYQKMESKFTNAQTLEMPHPISSVQIMDHLIKERGNLSQENNISERILSKTTLSFEEPILLPDSSSIELVNETAAMTINNHRTLSNHTGNTGDLHALPSSVPFRIGLHEGQVNDCLSTISQSTHQDNTDSTGCGEMNLSEVTVSYTNDKKIACPHKGCNKHFRDSSAMRKHLHTHGPRVHVCAECGKAFVESSKLKRHQLVHTGEKPFQCTFEGCGKRFSLDFNLRTHVRIHTGDRPFVCPFDACNKKFAQSTNLKSHILTHAKAKRNTSISGKSGCSNAESNSQSEDTSANYVKVELQDSVTENHVPFVVYAD | – | – | binding affinity change, Ser633 and Ser673 to proline [6]: twofold decrease in the binding affinity; stable complex formation with Scm in vitro [7]: fails to form a stable complex
